dFosB activator: activators of mouse delta FosB homodimer. P13346. purified delta FosB, TAMRA-CDK5 oligo fluorescence polarization; percent of positive-control signal above neutral wells. activation, % at 25 µM. hit rate 0.99% among 340,000. AID 493131;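 active = mean activation above about 17%, with every replicate also reaching it, limit read from the data, passing the limit was not always enough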
Target sequence (P13346 whole entry, looked up): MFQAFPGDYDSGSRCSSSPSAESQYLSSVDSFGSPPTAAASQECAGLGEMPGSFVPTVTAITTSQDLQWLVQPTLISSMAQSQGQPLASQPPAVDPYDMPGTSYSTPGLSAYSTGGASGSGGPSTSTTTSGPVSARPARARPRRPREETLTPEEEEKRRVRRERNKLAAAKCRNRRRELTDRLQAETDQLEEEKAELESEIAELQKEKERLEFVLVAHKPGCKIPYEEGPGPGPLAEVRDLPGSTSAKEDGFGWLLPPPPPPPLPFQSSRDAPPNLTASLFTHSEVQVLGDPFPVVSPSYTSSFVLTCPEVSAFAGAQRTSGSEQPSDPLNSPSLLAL
CAL PDZ FP-1: inhibitors of human CAL PDZ peptide binding; Q9HD26; purified CAL PDZ, TMR-peptide fluorescence polarization, 1 h; inhibition, % at 20 µM; hit rate 0.02% among 330,000; AID 504414;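 active = highest replicate inhibition of at least 40%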
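Assay system – tagged CAL PDZ protein CerCALP, purified · Timing – 1 h at RT · Compound – single point, 20 µM · Measured by – fluorescence polarization from S- and P-plane intensities, G-factor corrected · Evaluation – inhibition from polarization loss · Probe or stimulus – TMR reporter peptide T*-PRC34 · Buffer or medium – pH 7.4 phosphate-saline buffer, reducing agent, detergent, IgG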
CDK5 inh: inhibitors of human CDK5/p35 kinase; hit rate 0.01% among 330,000; Q00535+Q15078; Recombinant CDK5/p35, ADP-Glo luminescence, 60 min; inhibition, % at 10 µM;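 active = highest replicate inhibition of at least 50% and at least 75% of replicates reaching 50%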
CAL PDZ FP-2: inhibitors of human CAL PDZ peptide binding; inhibition, % at 24.9 µM; hit rate 0.92% among 300,000; purified CAL PDZ, TMR-peptide fluorescence polarization, 1 h;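 active = mean inhibition of at least 30% with at least half of replicates also reaching 30%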
Statin myotox sup: suppression of simvastatin myotoxicity. hit rate 0.78% among 330,000. C2C12 myotubes + simvastatin, ATP luminescence, 48 h; scaled: DMSO 0, geranylgeraniol control 100. rescue of ATP level, % at 7.49 µM;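 active = mean ATP rescue above about 67%, or every replicate alone reaching that limit, limit read from the data, passing the limit was not always enough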;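 note: myotubes were challenged with 10 µM simvastatin during compound exposure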
S100A4 inh HTS: S100A4-myosin IIA interaction inhibition; P26447; S100A4/TAMRA-MyoIIA peptide fluorescence polarization; inhibition, % at 10.7 µM; hit rate 0.14% among 360,000;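 active = mean inhibition of at least 70% across replicates, with every replicate also reaching that level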
Target sequence (P26447 whole entry, looked up): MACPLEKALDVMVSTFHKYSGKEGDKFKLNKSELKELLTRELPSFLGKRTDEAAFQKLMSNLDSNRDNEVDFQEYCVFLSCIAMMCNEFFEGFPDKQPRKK
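Test system – S100A4 monomer (human) · Compound – single-point compound testing · Schedule – 5 min incubation before reading · Probe or stimulus – TAMRA-labelled myosin IIA heavy-chain peptide probe, 5 nM · Benchmarks – neutral control DMSO, positive control TFP · Medium – Calcium-containing HEPES buffer, pH 7.2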
Of the large screens only hits and unclear results are named; the others gave an inactive call. Hits are enriched below; roughly 2% of the tested compounds scored in any of these assays.

C/C(C=O)=C/c1ccccc1	none
CCCCCNCC(=O)Nc1cc(C(F)(F)F)ccc1OCCOC	none (no result: Statin myotox sup)
O=C(CCc1ccccc1)Nc1nc2n(n1)C(c1ccc(Cl)cc1)CC(=O)N2 (stereo not given)	dFosB activator inconclusive (no result: CAL PDZ FP-1, S100A4 inh HTS)
O=C(/C(=C/c1ccc(Cl)cc1)c1nc2ccccc2[nH]1)c1cccs1	Statin myotox sup 181 (no result: CAL PDZ FP-2, S100A4 inh HTS)
C=CCC1S/C(=N/N=C/c2cccs2)NC1=O (stereo not given)	none
COc1cccc(C(=O)NC2CC3CCC(C2)N3Cc2ccccc2)c1 (stereo not given)	CAL PDZ FP-2 39
CC1=CCCC(C)(C)C1/C=C/C(C)=N/NC(=O)c1ccncc1 (stereo not given)	none (no result: Statin myotox sup)
CC(=O)N1CCc2cc(S(=O)(=O)NCC(=O)NCc3ccc(Cl)cc3)ccc21	CAL PDZ FP-2 active
Cc1ccccc1CN(C)C[C@@H]1OCc2cn(nn2)CCCC(=O)N([C@@H](C)CO)C[C@@H]1C	none (no result: dFosB activator, CAL PDZ FP-1, CDK5 inh, CAL PDZ FP-2)
COc1ccc(NC(=O)N2CCN(S(C)(=O)=O)CC2)c(OC)c1	CAL PDZ FP-2 38 (no result: Statin myotox sup)
COCC1CCN(C(=O)c2cc(COc3ccc(-n4cncn4)cc3)on2)CC1	none
CCCc1c(-c2cccc(Cl)c2)ncn1Cc1cccc(-c2ccccc2)c1	none (no result: dFosB activator, CAL PDZ FP-1, CDK5 inh, CAL PDZ FP-2, Statin myotox sup)
C[C@H]1CN([C@@H](C)CO)C(=O)c2cccc(NC(=O)Nc3ccc(F)cc3)c2O[C@@H]1CN(C)Cc1ccc(Oc2ccccc2)cc1	none (no result: dFosB activator, CAL PDZ FP-1, CDK5 inh, CAL PDZ FP-2)
CC(C)(C)C(=O)Nc1sc(-c2ccccc2)cc1C(=O)O	none (no result: Statin myotox sup)
O=C(O)CCCC(=O)Nc1ccc(N2CCCC2)cc1	CAL PDZ FP-2 93 (no result: CAL PDZ FP-1, S100A4 inh HTS)
Cc1ccc(NC(=O)C2CC(=O)n3ncnc3N2)cc1 (stereo not given)	none
O=C(Cn1cnc2sc(-c3ccccc3)cc2c1=O)NCc1ccco1	none (no result: S100A4 inh HTS)
CCCSC1=C(C#N)C(c2ccccc2C)CC(=O)N1 (stereo not given)	Statin myotox sup 134 (no result: S100A4 inh HTS)
Nc1nc2n[nH]nc2c(=O)[nH]1	Statin myotox sup 90
Cc1[nH]c2ccccc2c1C(=O)CCl	CAL PDZ FP-2 62.6 (no result: Statin myotox sup)
CC(C)C(=O)Nc1ccc2c(c1)C(=O)N(C)[C@H]1CC[C@H](CC(=O)Nc3cccc(F)c3)O[C@@H]1CO2	S100A4 inh HTS 78 (no result: dFosB activator, CAL PDZ FP-1, CDK5 inh, CAL PDZ FP-2)
C=C(NC(=O)C(=C)NC(=O)c1csc(C2=NC3c4csc(n4)C4NC(=O)c5csc(n5)C(C(C)(O)C(C)O)NC(=O)C5CSC(=N5)/C(=C/C)NC(=O)C(C(C)O)NC(=O)c5csc(n5)C3(CC2)NC(=O)C(C)NC(=O)C(=C)NC(=O)C(=C)NC(=O)C(C(C)C)NC2C=Cc3c(C(C)O)cc(nc3C2O)C(=O)OC4C)n1)C(N)=O (stereo not given)	dFosB activator 17 (no result: Statin myotox sup)
O=C(Cn1cnc2ccccc2c1=O)c1ccc2ccccc2c1	none (no result: S100A4 inh HTS)
COc1ccc(N2C(=O)CN=C2Nc2nc(C)cc(C)n2)cc1OC	none (no result: CAL PDZ FP-2, S100A4 inh HTS)
COc1ccc(C#Cc2c(-c3ccccc3)n(-c3ccccc3)c3ccc(CO)cc23)cc1	Statin myotox sup 89
CN(c1ccccc1)S(=O)(=O)c1ccc(C(=O)OCC(=O)NC(N)=O)cc1	dFosB activator inconclusive
O=C(Nc1nc(-c2ccccn2)cs1)c1ccc([N+](=O)[O-])o1	Statin myotox sup 241
CCOc1ccc(S(=O)(=O)N2CCCCC2)c2ccccc12	none (no result: S100A4 inh HTS)
NC(=O)C(CC(=O)O)NC(=O)[C@@H]1CCCNc2c(I)cc([N+](=O)[O-])cc2C(=O)N[C@@H](CO)C(=O)N[C@@H](Cc2ccc(O)cc2)C(=O)N1 (stereo not given in full)	Statin myotox sup 159 (no result: S100A4 inh HTS)
CCOC(=O)C1=C(c2ccccc2)O/C(=C(\C(=O)OC)C(F)(F)F)S1	none (no result: S100A4 inh HTS)
CCCC(=O)Nc1ccc2c(c1)OC[C@H](C)NC[C@H](C)[C@H](OC)CN(C)C2=O	S100A4 inh HTS 101 (no result: dFosB activator, CAL PDZ FP-1, CDK5 inh, CAL PDZ FP-2)
CCOC(=O)c1c(C)n(-c2ccc(C)cc2)c2ccc(OCC(O)CNCC3CCCO3)cc12 (stereo not given)	dFosB activator 30 (no result: CAL PDZ FP-2, Statin myotox sup, S100A4 inh HTS)
CCN1CCN(CC(=O)Nc2ccc(N(C)C)cc2)CC1	none
Cc1ccc(/C=N/NC(=O)c2nnn(-c3nonc3N)c2CN(C)C2CCCCC2)cc1	none
CC(=O)c1ccc(NC(=O)Cn2cnc(S(=O)(=O)N3CCCC3)c2)cc1	CAL PDZ FP-2 44 (no result: S100A4 inh HTS)
CC[n+]1c(/C=C/C=C/N(C(C)=O)c2ccccc2)sc2ccccc21	dFosB activator 43 (no result: S100A4 inh HTS)
Nc1nc(N)nc(-c2cccc(Br)c2)n1	none
CC(=O)c1ccc(N2CCN(S(=O)(=O)c3ccc4c(c3)CC(C)N4C(=O)C3CC3)CC2)cc1 (stereo not given)	CAL PDZ FP-2 72
COc1ccc(S(=O)(=O)N2CCOCC2)cc1NC(=O)CN1CCCCCC1	CAL PDZ FP-2 36 (no result: Statin myotox sup)
COc1ccc2c(c1)C(c1ccc(N3CCOCC3)cc1)=NNC(c1cccnc1)=N2	none (no result: Statin myotox sup)
CC(C)N1C(=O)CCC1C(=O)N1CCN(c2ccc(F)cc2)CC1 (stereo not given)	none
COC(=O)c1ccc(C(=O)N2CCCC(CNC(=O)c3ccc(F)cc3)C2)cc1 (stereo not given)	none
COc1cc(S(=O)(=O)Nc2c(C)nn(C)c2C)ccc1NC(C)=O	none (no result: CAL PDZ FP-2)
COC(=O)c1ccc(COc2ccccc2/C=N/NC(=O)c2cccnc2)cc1	none (no result: CAL PDZ FP-2)
Cc1nn(-c2ccccn2)c2c1-c1nc(N)ncc1CC2	Statin myotox sup 115 (no result: S100A4 inh HTS)
N#CCCN(Cc1cccnc1)S(=O)(=O)c1ccc(S(=O)(=O)NC2CCCCC2)cc1	none (no result: S100A4 inh HTS)
Clc1ccc2nc3ccccn3c2c1	CAL PDZ FP-2 53 (no result: S100A4 inh HTS)
Nc1nc(COc2ccccc2C=O)nc(Nc2ccccc2)n1	dFosB activator 59 (no result: Statin myotox sup)
Cc1onc(-c2c(Cl)cccc2Cl)c1C(O)c1ccccc1 (stereo not given)	CAL PDZ FP-2 46 (no result: CAL PDZ FP-1)
COc1cccc(CN2CC(C(=O)NCCCc3ccncc3)CCC2=O)c1 (stereo not given)	none
O=C(C[C@@H]1C=C[C@H](NC(=O)c2ccncc2)[C@H](CO)O1)NCc1ccncn1	none (no result: dFosB activator, CAL PDZ FP-1, CDK5 inh, CAL PDZ FP-2, Statin myotox sup)
COc1cccc(CN(C)C(=O)CN2C(=O)NC(c3ccccc3)(c3ccccc3)C2=O)c1	CAL PDZ FP-2 79.0
CC(/C=N/NC(=O)c1nnn(-c2nonc2N)c1CN(C)C)=C\c1ccco1	none (no result: CAL PDZ FP-2, Statin myotox sup)
CCOC(=O)C(Sc1ncn[nH]1)c1ccccc1 (stereo not given)	none (no result: S100A4 inh HTS)
Cc1ccc2nc(-c3ccc(NC(=O)CSc4nc(N)cc(=O)[nH]4)cc3)sc2c1	dFosB activator inconclusive, CAL PDZ FP-2 54
C[C@@H]1CN([C@H](C)CO)C(=O)c2cccc(N(C)C)c2O[C@H]1CN(C)CC1CC1	none (no result: dFosB activator, CAL PDZ FP-1, CDK5 inh, CAL PDZ FP-2)
CC1(C)CC(NC(=O)C23CCC(C)(C(=O)C2)C3(C)C)CC(C)(C)N1 (stereo not given)	none (no result: S100A4 inh HTS)
O=C(NC1CCCCC1)C(c1ccco1)N(C(=O)c1csnn1)c1cccc(F)c1 (stereo not given)	none
